Assay results taken from ChEMBL document CHEMBL4118021, “Studies of TAK1-centered polypharmacology with novel covalent TAK1 inhibitors” (Bioorg Med Chem, 2017).
Active and inactive are the calls of the source. The rule behind the calls is not given here.

How the values were obtained:
[1] = target: Serine/threonine-protein kinase MARK2 (Homo sapiens) (UniProt Q7KZI7); assay: Inhibition of MARK2 in human SKCO1 cells at 1 uM after 4 hrs using biotin labeled EVAVKIIDK probe by mass-spectrometric analysis relative to control; format: cell-based
[2] = target: Eukaryotic translation initiation factor 2-alpha kinase 3 (Homo sapiens) (UniProt Q9NZJ5); assay: Inhibition of PEK in human SKCO1 cells at 1 uM after 4 hrs using biotin labeled DLKPSNIFFTMDDVVK probe by mass-spectrometric analysis relative to control; format: cell-based
[3] = target: Mast/stem cell growth factor receptor Kit (Homo sapiens) (UniProt P10721); assay: Inhibition of human KIT (571 to 952 residues) expressed in bacterial expression system assessed as enzyme activity at 1 uM by KINOMEScan assay relative to control; parameters: scale not given: the % may be the effect or the level left
In short: (§1)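 In vitro ATP-site competition binding assay across a panel of 456 kinases, with compound tested at 1 and 10 μM.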

[4] = target: Mitogen-activated protein kinase kinase kinase 20 (Homo sapiens) (UniProt Q9NYL2); assay: Inhibition of human ZAK (1 to 331 residues) expressed in bacterial expression system assessed as enzyme activity at 10 uM by KINOMEScan assay relative to control; parameters: scale not given: the % may be the effect or the level left; in short: as §1
[5] = target: T-complex protein 1 subunit epsilon (Homo sapiens) (UniProt P48643); assay: Binding affinity to CCT5 in human NCI-H358 cells at 1 uM by mass spectrometry based pull down assay; format: cell-based
[6] = target: Citrate synthase, mitochondrial (Homo sapiens) (UniProt O75390); assay: Binding affinity to CS in human NCI-H358 cells at 1 uM by mass spectrometry based pull down assay; format: cell-based
[7] = target: Protein NipSnap homolog 1 (Homo sapiens) (UniProt Q9BPW8); assay: Binding affinity to NIPSNAP1 in human NCI-H358 cells at 1 uM by mass spectrometry based pull down assay; format: cell-based
[8] = target: Y-box-binding protein 1 (Homo sapiens) (UniProt P67809); assay: Binding affinity to YBX1 in human NCI-H358 cells at 1 uM by mass spectrometry based pull down assay; format: cell-based
[9] = target: Thioredoxin (Homo sapiens) (UniProt P10599); assay: Binding affinity to TXN in human NCI-H358 cells at 1 uM by mass spectrometry based pull down assay; format: cell-based
[10] = target: Ubiquitin-like modifier-activating enzyme 1 (Homo sapiens) (UniProt P22314); assay: Binding affinity to UBA1 in human NCI-H358 cells at 1 uM by mass spectrometry based pull down assay; format: cell-based
[11] = target: Aldehyde dehydrogenase family 3 member A2 (Homo sapiens) (UniProt P51648); assay: Binding affinity to ALDH3A2 in human NCI-H23 cells at 1 uM by mass spectrometry based pull down assay; format: cell-based
[12] = target: Protein disulfide-isomerase (Homo sapiens) (UniProt P07237); assay: Binding affinity to P4HB in human NCI-H358 cells at 1 uM by mass spectrometry based pull down assay; format: cell-based
[13] = target: tRNA (guanosine(18)-2'-O)-methyltransferase TARBP1 (Homo sapiens) (UniProt Q13395); assay: Binding affinity to TARBP1 in human NCI-H358 cells at 1 uM by mass spectrometry based pull down assay; format: cell-based
[14] = target: Phosphoinositide 3-kinase regulatory subunit 4 (Homo sapiens) (UniProt Q99570); assay: Binding affinity to PIK3R4 in human NCI-H23 cells at 1 uM by mass spectrometry based pull down assay; format: cell-based
[15] = target: High mobility group protein B2 (Homo sapiens) (UniProt P26583); assay: Binding affinity to HMGB2 in human NCI-H358 cells at 1 uM by mass spectrometry based pull down assay; format: cell-based
[16] = target: Mitotic interactor and substrate of PLK1 (Homo sapiens) (UniProt Q8IVT2); assay: Binding affinity to MISP in human NCI-H358 cells at 1 uM by mass spectrometry based pull down assay; format: cell-based
[17] = target: Actin-related protein 2/3 complex subunit 2 (Homo sapiens) (UniProt O15144); assay: Binding affinity to ARPC2 in human NCI-H358 cells at 1 uM by mass spectrometry based pull down assay; format: cell-based
[18] = target: Peroxiredoxin-4 (Homo sapiens) (UniProt Q13162); assay: Binding affinity to PRDX4 in human NCI-H358 cells at 1 uM by mass spectrometry based pull down assay; format: cell-based
NCI-H23 [19] = assay: Binding affinity to PSMA7 in human NCI-H23 cells at 1 uM by mass spectrometry based pull down assay; format: cell-based
[20] = target: Glutamate--cysteine ligase catalytic subunit (Homo sapiens) (UniProt P48506); assay: Binding affinity to GCLC in human NCI-H23 cells at 1 uM by mass spectrometry based pull down assay; format: cell-based
[21] = target: Prostaglandin reductase 1 (Homo sapiens) (UniProt Q14914); assay: Binding affinity to PTGR1 in human NCI-H23 cells at 1 uM by mass spectrometry based pull down assay; format: cell-based
[22] = target: Cytosolic iron-sulfur assembly component 2A (Homo sapiens) (UniProt Q9H5X1); assay: Binding affinity to FAM96A in human NCI-H23 cells at 1 uM by mass spectrometry based pull down assay; format: cell-based
[23] = target: Splicing factor 3B subunit 3 (Homo sapiens) (UniProt Q15393); assay: Binding affinity to SF3B3 in human NCI-H358 cells at 1 uM by mass spectrometry based pull down assay; format: cell-based
[24] = target: Multifunctional protein CAD (Homo sapiens) (UniProt P27708); assay: Binding affinity to CAD in human NCI-H23 cells at 1 uM by mass spectrometry based pull down assay; format: cell-based
[25] = target: F-actin-capping protein subunit beta (Homo sapiens) (UniProt P47756); assay: Binding affinity to CAPZB in human NCI-H23 cells at 1 uM by mass spectrometry based pull down assay; format: cell-based
NCI-H23 [26] = assay: Binding affinity to NDUFS3 in human NCI-H23 cells at 1 uM by mass spectrometry based pull down assay; format: cell-based
[27] = target: Lactoylglutathione lyase (Homo sapiens) (UniProt Q04760); assay: Binding affinity to GLO1 in human NCI-H358 cells at 1 uM by mass spectrometry based pull down assay; format: cell-based
[28] = target: Retinaldehyde dehydrogenase 3 (Homo sapiens) (UniProt P47895); assay: Binding affinity to ALDH1A3 in human NCI-H358 cells at 1 uM by mass spectrometry based pull down assay; format: cell-based
In short: (§2)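 NCI-H23 or NCI-H358 cells were grown and lysed. Lysates were incubated overnight at 4 °C with 1 μM biotinylated covalent probe or DMSO, then pulled down on streptavidin beads. Proteins were run on polyacrylamide gels and stained with Coomassie. Bands were excised, digested and identified by mass spectrometry.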

[29] = target: AP2-associated protein kinase 1 (Homo sapiens) (UniProt Q2M2I8); assay: Binding affinity to AAK1 in human NCI-H358 cells at 1 uM by mass spectrometry based pull down assay; format: cell-based; in short: as §2
[30] = target: MAP kinase-interacting serine/threonine-protein kinase 2 (Homo sapiens) (UniProt Q9HBH9); assay: Binding affinity to MKNK2 in human NCI-H358 cells at 1 uM by mass spectrometry based pull down assay; format: cell-based
NCI-H358 = assay: Binding affinity to PTGES3L-AARSD1 in human NCI-H358 cells at 1 uM by mass spectrometry based pull down assay; format: cell-based

Chain of Ubiquitin-like modifier-activating enzyme 1 (Homo sapiens) (P22314 whole entry): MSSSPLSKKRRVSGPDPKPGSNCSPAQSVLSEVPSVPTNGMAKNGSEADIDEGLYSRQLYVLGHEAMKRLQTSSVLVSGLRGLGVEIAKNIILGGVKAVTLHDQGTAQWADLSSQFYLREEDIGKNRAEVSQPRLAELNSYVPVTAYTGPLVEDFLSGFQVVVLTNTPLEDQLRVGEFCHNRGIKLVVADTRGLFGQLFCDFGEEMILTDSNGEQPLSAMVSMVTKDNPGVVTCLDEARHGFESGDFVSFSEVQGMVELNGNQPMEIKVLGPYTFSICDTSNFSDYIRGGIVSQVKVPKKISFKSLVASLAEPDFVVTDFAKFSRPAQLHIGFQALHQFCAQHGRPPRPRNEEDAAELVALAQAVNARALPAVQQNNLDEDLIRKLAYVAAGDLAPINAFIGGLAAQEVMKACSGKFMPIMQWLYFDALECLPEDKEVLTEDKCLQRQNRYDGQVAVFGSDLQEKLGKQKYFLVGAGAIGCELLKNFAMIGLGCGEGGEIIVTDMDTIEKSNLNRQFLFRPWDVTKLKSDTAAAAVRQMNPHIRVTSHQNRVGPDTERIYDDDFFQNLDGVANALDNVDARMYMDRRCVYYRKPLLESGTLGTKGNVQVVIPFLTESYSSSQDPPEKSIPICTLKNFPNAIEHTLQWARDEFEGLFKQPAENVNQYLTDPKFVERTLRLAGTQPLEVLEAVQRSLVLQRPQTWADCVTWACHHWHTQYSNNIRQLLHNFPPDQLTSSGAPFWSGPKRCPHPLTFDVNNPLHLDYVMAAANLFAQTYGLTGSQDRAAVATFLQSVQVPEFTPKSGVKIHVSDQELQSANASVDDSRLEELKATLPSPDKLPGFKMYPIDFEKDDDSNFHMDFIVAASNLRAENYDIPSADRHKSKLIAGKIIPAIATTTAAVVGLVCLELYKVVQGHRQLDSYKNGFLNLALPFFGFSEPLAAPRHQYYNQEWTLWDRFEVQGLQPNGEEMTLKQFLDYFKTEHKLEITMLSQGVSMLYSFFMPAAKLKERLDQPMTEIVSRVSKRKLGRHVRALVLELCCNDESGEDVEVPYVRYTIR
Chain of Thioredoxin (Homo sapiens) (P10599 whole entry): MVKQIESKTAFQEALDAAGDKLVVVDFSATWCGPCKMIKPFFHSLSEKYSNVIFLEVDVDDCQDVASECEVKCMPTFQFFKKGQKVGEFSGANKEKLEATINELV
Chain of Splicing factor 3B subunit 3 (Homo sapiens) (Q15393 whole entry): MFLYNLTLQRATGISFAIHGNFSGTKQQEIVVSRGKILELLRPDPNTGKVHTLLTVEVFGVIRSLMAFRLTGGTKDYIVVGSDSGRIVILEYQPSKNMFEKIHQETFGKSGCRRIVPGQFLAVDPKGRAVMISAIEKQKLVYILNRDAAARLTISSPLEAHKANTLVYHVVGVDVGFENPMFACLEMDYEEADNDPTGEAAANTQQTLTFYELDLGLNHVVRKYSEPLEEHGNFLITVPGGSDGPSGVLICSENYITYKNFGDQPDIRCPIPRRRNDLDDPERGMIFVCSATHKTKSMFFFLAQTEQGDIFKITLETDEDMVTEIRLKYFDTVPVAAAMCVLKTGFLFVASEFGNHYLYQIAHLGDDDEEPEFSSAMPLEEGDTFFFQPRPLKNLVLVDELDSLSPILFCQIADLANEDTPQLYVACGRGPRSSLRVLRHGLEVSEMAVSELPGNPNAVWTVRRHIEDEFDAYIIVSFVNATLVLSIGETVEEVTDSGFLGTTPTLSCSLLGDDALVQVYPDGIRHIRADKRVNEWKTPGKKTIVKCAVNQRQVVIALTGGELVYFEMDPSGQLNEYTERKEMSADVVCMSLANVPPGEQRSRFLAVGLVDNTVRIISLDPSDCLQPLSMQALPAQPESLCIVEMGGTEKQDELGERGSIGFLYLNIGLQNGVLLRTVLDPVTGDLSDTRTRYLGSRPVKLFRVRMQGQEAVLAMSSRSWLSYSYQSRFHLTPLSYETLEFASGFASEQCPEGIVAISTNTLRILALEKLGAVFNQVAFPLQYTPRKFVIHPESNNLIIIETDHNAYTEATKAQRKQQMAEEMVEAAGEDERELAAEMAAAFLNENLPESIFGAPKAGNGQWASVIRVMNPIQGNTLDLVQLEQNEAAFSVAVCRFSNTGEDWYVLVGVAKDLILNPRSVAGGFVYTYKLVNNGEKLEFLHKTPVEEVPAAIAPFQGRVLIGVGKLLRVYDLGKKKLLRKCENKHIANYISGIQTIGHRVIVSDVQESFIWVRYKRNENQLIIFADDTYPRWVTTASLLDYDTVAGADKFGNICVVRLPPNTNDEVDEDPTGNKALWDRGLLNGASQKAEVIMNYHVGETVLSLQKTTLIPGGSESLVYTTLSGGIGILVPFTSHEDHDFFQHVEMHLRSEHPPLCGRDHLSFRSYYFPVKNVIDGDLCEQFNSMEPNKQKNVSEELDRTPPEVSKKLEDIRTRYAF
Chain of Mitotic interactor and substrate of PLK1 (Homo sapiens) (Q8IVT2 whole entry): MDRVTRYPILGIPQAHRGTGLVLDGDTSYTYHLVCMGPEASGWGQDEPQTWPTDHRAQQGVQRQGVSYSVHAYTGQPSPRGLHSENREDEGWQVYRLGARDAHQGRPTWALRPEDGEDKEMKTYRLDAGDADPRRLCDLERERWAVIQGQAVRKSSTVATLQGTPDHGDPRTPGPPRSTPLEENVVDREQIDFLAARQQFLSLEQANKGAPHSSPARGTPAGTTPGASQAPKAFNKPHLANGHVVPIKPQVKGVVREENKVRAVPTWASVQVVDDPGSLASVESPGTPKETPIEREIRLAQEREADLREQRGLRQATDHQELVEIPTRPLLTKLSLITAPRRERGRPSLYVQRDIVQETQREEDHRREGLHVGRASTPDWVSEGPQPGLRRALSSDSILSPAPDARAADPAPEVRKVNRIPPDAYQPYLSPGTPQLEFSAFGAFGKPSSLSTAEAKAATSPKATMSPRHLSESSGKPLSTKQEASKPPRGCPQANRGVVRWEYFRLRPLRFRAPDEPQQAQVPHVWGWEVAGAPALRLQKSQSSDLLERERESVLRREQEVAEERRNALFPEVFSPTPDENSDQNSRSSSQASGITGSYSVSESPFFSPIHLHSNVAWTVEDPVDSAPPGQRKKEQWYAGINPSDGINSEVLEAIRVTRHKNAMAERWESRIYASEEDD
Chain of Mitogen-activated protein kinase kinase kinase 20 (Homo sapiens) (Q9NYL2 2-800 limits assumed): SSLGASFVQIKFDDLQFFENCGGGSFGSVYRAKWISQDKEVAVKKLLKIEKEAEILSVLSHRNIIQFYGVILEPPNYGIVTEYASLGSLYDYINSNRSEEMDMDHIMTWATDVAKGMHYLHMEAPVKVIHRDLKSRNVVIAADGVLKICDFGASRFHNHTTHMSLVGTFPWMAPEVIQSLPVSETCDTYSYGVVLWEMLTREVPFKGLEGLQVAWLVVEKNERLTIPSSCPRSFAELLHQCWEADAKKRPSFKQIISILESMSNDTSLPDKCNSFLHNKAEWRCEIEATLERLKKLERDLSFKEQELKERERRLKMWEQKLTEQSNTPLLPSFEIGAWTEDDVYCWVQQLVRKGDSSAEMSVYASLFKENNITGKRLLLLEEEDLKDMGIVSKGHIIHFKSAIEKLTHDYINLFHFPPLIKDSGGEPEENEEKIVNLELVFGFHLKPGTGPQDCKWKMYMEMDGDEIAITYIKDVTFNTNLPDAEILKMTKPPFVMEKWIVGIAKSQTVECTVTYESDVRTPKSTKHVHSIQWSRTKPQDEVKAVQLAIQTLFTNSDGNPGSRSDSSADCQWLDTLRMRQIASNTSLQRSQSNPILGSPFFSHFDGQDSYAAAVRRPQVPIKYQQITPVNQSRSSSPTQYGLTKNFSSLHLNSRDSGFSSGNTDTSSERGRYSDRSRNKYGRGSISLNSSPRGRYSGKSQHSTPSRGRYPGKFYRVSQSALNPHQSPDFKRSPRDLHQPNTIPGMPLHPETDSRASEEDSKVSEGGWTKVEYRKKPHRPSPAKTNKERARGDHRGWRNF
Chain of Y-box-binding protein 1 (Homo sapiens) (P67809 whole entry): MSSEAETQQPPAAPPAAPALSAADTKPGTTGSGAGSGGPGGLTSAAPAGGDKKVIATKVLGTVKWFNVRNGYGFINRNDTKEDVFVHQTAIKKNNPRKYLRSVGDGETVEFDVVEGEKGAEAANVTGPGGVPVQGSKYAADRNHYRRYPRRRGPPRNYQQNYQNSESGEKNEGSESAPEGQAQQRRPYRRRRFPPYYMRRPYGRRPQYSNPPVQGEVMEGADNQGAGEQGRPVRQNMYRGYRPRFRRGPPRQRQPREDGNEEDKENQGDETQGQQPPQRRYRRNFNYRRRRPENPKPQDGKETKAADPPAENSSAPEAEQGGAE
Chain of Peroxiredoxin-4 (Homo sapiens) (Q13162 whole entry): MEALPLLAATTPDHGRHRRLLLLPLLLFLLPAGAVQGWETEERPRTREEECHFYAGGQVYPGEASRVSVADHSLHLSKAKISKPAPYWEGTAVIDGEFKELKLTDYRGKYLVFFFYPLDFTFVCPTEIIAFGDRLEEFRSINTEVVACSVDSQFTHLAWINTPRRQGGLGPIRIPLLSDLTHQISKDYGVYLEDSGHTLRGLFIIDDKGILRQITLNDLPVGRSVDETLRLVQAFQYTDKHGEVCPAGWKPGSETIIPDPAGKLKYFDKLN
Chain of Retinaldehyde dehydrogenase 3 (Homo sapiens) (P47895 whole entry): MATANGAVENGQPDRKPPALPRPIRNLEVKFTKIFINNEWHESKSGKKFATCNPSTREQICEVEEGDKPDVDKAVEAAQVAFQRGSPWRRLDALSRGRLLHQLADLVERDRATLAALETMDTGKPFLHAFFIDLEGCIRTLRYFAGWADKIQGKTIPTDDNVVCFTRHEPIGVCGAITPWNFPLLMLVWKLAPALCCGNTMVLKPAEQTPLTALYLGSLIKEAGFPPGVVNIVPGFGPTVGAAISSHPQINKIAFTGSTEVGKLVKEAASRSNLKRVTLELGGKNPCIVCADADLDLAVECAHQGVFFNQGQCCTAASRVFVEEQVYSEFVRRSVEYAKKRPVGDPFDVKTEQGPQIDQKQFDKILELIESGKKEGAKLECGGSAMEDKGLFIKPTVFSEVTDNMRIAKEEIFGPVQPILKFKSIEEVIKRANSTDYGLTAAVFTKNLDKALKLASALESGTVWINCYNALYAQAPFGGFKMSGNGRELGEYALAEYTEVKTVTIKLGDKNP

SMILES: C=CC(=O)Nc1ccccc1Nc1nc(Nc2ccc(N3CCN(C)CC3)cc2)ncc1Cl
- inhibition [1]: -5.7%

SMILES: COc1cc(O)c2c(c1)/C=C/C[C@H](O)[C@H](O)C(=O)/C=C\C[C@H](C)OC2=O
- inhibition [2]: -10%
- Activity [3]: 20%
- Activity [4]: 2.2%

SMILES: C=CC(=O)Nc1ccccc1Nc1nc(Nc2ccc(N3CCN(CCOCCOCCOCCNC(=O)CCCC[C@@H]4SC[C@@H]5NC(=O)N[C@@H]54)CC3)cc2)ncc1Cl
- Activity [5]: Active
- Activity [6]: Active
- Activity [7]: Active
- Activity [8]: Active
- Activity [9]: Active
- Activity [10]: Active
- Activity [11]: Active
- Activity [12]: Active
- Activity [13]: Active
- Activity [14]: Active
- Activity [15]: Active
- Activity [16]: Active
- Activity [17]: Active
- Activity [18]: Active
- Activity (NCI-H23 [19]): Active
- Activity [20]: Active
- Activity [21]: Active
- Activity [22]: Active
- Activity [23]: Active
- Activity [24]: Active
- Activity [25]: Active
- Activity (NCI-H23 [26]): Active
- Activity [27]: Active
- Activity [28]: Active
- Activity [29]: Active
- Activity [30]: Active
- Activity (NCI-H358): Active
